According to ChEMBL document CHEMBL4699564, “Hit-to-lead optimization and discovery of a potent, and orally bioavailable G protein coupled receptor kinase 2 (GRK2) inhibitor” (Bioorg Med Chem Lett, 2020):
Each block holds one compound with its values, some of them ahead of it.

Legend:
Rhodopsin kinase GRK1 [1] = target: T1, Rhodopsin kinase GRK1 (Homo sapiens, UniProt Q15835); test: Binding affinity to GRK1 (unknown origin) by Thermofluor thermal shift assay
T1 sequence (Q15835 whole entry): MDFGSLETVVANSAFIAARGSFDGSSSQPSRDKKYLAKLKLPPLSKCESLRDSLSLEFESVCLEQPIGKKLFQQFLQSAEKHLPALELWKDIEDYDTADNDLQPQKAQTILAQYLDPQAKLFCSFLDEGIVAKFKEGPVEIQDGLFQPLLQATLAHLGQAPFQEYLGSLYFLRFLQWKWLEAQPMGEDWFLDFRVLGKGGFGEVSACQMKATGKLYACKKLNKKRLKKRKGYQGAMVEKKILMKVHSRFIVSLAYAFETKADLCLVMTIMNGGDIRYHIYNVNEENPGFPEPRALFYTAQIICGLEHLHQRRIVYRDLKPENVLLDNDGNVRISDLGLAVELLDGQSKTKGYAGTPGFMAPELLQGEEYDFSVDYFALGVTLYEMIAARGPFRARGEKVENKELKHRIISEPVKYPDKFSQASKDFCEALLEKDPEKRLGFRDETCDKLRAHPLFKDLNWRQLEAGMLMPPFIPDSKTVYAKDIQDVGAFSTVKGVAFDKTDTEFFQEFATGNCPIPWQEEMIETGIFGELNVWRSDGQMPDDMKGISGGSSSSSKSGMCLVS

[2] = target: T2, G protein-coupled receptor kinase 5 (Homo sapiens, UniProt P34947); test: Binding affinity to GRK5 (unknown origin) by Thermofluor thermal shift assay
T2 sequence (P34947 whole entry): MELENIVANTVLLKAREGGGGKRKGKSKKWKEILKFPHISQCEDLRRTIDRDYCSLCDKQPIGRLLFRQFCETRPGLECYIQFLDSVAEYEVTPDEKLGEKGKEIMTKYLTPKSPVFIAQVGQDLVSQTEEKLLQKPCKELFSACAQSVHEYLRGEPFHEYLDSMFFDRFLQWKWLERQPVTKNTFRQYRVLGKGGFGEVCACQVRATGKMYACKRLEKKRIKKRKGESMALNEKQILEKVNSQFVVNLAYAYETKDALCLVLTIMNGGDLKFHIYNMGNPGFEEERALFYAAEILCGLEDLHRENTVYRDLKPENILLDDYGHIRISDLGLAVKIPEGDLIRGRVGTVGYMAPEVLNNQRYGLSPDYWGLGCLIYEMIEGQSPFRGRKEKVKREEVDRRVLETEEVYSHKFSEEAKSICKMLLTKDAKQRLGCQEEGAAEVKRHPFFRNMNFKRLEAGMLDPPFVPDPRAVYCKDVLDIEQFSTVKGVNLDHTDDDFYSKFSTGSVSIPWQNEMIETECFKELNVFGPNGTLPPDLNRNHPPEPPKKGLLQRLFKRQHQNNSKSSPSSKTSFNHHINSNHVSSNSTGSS

[3] = target: Rho-associated protein kinase 1 (Homo sapiens, UniProt Q13464); test: Inhibition of human ROCK1
Sequence of Rho-associated protein kinase 1 (Q13464 whole entry): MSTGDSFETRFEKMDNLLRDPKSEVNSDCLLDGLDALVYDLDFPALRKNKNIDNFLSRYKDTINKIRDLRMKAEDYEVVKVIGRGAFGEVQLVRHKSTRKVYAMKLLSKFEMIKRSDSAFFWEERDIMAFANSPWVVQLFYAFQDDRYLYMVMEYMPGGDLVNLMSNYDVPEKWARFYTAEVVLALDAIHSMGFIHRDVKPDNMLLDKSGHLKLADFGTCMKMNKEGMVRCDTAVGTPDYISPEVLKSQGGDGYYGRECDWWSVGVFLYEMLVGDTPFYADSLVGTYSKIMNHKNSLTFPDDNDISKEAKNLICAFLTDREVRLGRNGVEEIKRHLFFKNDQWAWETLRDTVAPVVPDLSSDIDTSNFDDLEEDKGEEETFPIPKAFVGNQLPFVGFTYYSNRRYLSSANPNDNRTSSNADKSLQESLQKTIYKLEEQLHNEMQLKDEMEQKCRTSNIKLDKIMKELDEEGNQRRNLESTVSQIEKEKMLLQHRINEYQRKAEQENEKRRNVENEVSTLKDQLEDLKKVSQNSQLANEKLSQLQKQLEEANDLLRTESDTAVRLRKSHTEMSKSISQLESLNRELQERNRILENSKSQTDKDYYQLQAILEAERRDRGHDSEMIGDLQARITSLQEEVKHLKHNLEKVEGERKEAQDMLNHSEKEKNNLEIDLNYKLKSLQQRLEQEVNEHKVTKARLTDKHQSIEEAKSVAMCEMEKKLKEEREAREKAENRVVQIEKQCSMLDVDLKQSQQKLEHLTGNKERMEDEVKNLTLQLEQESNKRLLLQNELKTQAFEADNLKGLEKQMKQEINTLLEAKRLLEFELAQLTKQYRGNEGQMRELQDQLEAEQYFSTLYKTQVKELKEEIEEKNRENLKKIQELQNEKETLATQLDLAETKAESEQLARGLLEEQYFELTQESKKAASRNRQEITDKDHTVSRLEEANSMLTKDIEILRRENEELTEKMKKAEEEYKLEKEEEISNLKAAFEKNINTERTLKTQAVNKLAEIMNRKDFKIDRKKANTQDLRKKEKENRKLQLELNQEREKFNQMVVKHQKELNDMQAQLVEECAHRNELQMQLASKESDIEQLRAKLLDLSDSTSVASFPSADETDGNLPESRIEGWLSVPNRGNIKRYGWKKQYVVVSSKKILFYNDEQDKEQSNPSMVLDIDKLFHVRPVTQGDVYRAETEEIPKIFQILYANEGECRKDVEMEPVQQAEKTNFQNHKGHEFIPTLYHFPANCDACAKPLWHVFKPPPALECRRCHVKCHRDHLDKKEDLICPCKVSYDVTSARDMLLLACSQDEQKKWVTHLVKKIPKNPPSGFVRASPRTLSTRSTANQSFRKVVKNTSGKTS

Rhodopsin kinase GRK1 [4] = target: T1, Rhodopsin kinase GRK1; test: Inhibition of human GRK1
Rhodopsin kinase GRK7 = target: T3, Rhodopsin kinase GRK7 (Homo sapiens, UniProt Q8WTQ7); test: Inhibition of human GRK7
T3 sequence (Q8WTQ7 whole entry): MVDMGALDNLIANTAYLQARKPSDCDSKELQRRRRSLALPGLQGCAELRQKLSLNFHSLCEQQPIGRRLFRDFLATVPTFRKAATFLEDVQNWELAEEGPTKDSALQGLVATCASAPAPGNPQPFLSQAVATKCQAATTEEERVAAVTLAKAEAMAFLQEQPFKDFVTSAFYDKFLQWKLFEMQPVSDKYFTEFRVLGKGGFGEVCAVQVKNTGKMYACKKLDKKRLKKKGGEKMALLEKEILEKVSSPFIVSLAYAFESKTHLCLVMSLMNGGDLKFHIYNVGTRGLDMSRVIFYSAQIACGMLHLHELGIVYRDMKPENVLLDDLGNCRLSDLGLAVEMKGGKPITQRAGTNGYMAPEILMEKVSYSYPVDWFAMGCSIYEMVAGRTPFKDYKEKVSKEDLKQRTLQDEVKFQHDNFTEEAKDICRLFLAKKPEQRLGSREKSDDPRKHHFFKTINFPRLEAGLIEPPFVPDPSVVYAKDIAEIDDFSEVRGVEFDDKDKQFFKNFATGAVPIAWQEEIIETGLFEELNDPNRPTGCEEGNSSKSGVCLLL

[5] = Inhibition of protein kinase A (unknown origin); parameters: species or system Homo sapiens
[6] = target: G protein-coupled receptor kinase 6 (Homo sapiens, UniProt P43250); test: Inhibition of human GRK6
Sequence of G protein-coupled receptor kinase 6 (P43250 whole entry): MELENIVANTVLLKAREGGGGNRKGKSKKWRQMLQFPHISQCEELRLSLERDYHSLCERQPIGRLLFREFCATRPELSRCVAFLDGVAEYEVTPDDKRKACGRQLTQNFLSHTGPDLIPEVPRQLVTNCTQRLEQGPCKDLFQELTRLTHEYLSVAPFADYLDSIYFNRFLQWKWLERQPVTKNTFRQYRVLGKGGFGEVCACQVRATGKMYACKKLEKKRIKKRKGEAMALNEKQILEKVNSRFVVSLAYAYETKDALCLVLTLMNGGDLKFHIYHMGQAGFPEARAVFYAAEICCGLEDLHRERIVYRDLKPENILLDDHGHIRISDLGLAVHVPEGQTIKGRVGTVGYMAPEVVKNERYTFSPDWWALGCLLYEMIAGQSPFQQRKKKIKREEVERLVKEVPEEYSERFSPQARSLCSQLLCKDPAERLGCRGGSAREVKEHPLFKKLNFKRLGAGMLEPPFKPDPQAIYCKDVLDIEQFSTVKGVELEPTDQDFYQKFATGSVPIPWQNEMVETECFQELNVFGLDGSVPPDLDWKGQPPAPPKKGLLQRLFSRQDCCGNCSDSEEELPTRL

[7] = target: Protein kinase C alpha type (Homo sapiens, UniProt P17252); test: Inhibition of human PKCalpha
[8] = Apparent permeability across apical to basal side in MDCK-MDR1 cells; format: ADME, cell-based, Canis lupus familiaris; conditions: dog
[9] = target: RAC-alpha serine/threonine-protein kinase (Homo sapiens, UniProt P31749); test: Inhibition of human PKBalpha
Sequence of RAC-alpha serine/threonine-protein kinase (P31749 whole entry): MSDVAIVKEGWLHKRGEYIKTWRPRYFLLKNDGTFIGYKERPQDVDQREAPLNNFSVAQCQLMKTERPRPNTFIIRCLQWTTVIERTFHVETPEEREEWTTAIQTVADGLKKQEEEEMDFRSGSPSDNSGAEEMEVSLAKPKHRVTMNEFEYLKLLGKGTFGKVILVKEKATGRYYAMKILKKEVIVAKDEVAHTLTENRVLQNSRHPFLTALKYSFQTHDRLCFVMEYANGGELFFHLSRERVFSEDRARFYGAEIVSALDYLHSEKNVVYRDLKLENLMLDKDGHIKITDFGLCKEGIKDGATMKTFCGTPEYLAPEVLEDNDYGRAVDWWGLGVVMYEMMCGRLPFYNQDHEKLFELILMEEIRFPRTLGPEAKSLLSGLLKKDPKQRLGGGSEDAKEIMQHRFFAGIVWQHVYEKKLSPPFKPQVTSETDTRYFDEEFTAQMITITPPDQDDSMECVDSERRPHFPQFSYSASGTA

[10] = target: Calcium/calmodulin-dependent protein kinase type II subunit beta (Homo sapiens, UniProt Q13554); test: Inhibition of human CaMK2beta
Sequence of Calcium/calmodulin-dependent protein kinase type II subunit beta (Q13554 whole entry): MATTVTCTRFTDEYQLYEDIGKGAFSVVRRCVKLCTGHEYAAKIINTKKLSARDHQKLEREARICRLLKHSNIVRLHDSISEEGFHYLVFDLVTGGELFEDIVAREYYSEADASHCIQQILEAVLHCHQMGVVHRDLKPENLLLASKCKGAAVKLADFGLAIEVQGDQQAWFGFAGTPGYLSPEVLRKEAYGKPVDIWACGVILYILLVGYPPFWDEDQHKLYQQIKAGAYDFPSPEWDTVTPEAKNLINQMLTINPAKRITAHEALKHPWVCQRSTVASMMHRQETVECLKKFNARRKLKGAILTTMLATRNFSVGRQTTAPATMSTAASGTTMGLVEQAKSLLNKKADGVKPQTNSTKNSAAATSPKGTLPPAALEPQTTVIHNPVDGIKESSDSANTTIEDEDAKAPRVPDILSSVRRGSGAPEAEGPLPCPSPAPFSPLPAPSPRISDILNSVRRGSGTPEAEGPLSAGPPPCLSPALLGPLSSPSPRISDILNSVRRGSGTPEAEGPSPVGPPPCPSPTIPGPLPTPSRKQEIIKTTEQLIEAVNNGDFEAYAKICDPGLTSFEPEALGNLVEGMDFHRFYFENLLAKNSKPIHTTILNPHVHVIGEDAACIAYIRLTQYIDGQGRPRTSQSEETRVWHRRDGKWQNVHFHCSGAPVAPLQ

[11] = target: Ribosomal protein S6 kinase alpha-1 (Homo sapiens, UniProt Q15418); test: Inhibition of RSK1 (unknown origin)
[12] = target: Protein kinase C beta type (Homo sapiens, UniProt P05771); test: Inhibition of human PKCbeta1
Sequence of Protein kinase C beta type (P05771 whole entry): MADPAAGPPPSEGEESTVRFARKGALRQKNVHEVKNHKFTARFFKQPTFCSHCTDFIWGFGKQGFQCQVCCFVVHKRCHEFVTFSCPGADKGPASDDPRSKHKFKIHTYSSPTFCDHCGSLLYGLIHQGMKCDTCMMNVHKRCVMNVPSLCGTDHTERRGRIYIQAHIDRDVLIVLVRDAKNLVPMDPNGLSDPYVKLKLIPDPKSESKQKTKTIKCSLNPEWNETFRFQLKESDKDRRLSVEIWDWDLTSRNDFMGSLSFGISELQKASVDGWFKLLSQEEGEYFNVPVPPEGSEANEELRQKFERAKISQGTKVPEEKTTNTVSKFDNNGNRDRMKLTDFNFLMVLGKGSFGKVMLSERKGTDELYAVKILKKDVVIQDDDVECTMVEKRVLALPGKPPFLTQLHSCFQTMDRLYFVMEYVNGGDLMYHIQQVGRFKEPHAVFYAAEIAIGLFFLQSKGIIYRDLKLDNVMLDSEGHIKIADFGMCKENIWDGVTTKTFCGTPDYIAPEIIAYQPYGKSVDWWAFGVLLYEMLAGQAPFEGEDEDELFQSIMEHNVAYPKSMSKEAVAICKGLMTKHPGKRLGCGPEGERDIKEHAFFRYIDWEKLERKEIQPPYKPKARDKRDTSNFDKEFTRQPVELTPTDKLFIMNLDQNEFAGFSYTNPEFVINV

Aurora kinase A = target: T4, Aurora kinase A (Homo sapiens, UniProt O14965); test: Inhibition of human Aurora A
T4 sequence (O14965 whole entry): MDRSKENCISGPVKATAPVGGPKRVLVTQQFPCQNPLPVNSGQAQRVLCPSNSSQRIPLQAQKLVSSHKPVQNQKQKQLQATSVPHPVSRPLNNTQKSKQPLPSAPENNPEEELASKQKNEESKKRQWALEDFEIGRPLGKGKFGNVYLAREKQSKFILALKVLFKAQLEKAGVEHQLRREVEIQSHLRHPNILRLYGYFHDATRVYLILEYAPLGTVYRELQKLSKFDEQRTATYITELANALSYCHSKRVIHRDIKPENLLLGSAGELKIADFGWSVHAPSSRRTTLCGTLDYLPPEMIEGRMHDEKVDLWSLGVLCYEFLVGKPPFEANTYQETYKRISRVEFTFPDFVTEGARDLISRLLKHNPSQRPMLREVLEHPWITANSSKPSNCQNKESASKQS

[13] = target: T2, G protein-coupled receptor kinase 5; test: Inhibition of human GRK5
[14] = Cmax in C57BL mouse at 2 mg/kg, iv or 10 mg/kg, po administered as single dose; format: ADME, organism-based; parameters: dose 10 mg/kg; conditions: in vivo
How it was run: (§1)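 C57BL mice given a single dose, 2 mg/kg i.v. or 10 mg/kg p.o., both formulated in 20% HPbCD. Plasma concentration–time profiles gave clearance, Vdss, terminal half-lives, Cmax, tmax, oral AUC and bioavailability.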

[15] = Plasma clearance in C57BL mouse at 2 mg/kg, iv or 10 mg/kg, po administered as single dose; format: ADME, organism-based; how it was run: as §1
[16] = Oral bioavailability in C57BL mouse at 10 mg/kg administered as single dose; format: ADME, organism-based; conditions: in vivo; how it was run: as §1
[17] = Tmax in C57BL mouse at 2 mg/kg, iv or 10 mg/kg, po administered as single dose; format: ADME, organism-based; conditions: in vivo; how it was run: as §1
[18] = Half life in C57BL mouse at 2 mg/kg, iv administered as single dose; format: ADME, organism-based; conditions: in vivo; how it was run: as §1
[19] = Volume of distribution at steady state in C57BL mouse at 2 mg/kg, iv or 10 mg/kg, po administered as single dose; format: ADME, organism-based; conditions: in vivo, read-out: Vdss; how it was run: as §1
[20] = Half life in C57BL mouse at 10 mg/kg, po administered as single dose; format: ADME, organism-based; conditions: in vivo; how it was run: as §1

Kd (Rhodopsin kinase GRK1 [1]): 14.5 µM
Kd [2]: 34.3 µM
SMILES: O=c1c2cc(-c3cn[nH]c3)ccc2ncn1Cc1ccccc1

IC50 [3]: 0.246 µM
IC50 (Rhodopsin kinase GRK1 [4]): > 10 µM
IC50 (Rhodopsin kinase GRK7): 9.14 µM
IC50 [5]: 0.855 µM
IC50 [6]: 3.27 µM
IC50 [7]: > 10 µM
Papp A→B [8]: 20.6 ×10⁻⁶ cm/s
IC50 [9]: 1.45 µM
IC50 [10]: 3.85 µM
IC50 [11]: 0.483 µM
IC50 [12]: 9.07 µM
IC50 (Aurora kinase A): 0.011 µM
IC50 [13]: 4.5 µM
SMILES: COc1cccc(Cn2cnc3ccc(-c4cn[nH]c4)cc3c2=O)c1

Papp A→B [8]: 0.85 ×10⁻⁶ cm/s
SMILES: O=C(NCc1c(F)cccc1F)c1cccc(Cn2cnc3ccc(-c4cn[nH]c4)cc3c2=O)c1

Papp A→B [8]: 7.73 ×10⁻⁶ cm/s
SMILES: O=c1c2cc(-c3cn[nH]c3)ccc2ncn1Cc1cccc(Oc2ccc(F)cc2)c1

Papp A→B [8]: 0.57 ×10⁻⁶ cm/s
SMILES: O=C(NCc1ccc(F)cc1)c1cccc(Cn2cnc3ccc(-c4cn[nH]c4)cc3c2=O)c1

Papp A→B [8]: 24.2 ×10⁻⁶ cm/s
SMILES: O=c1c2cc(-c3cn[nH]c3)ccc2ncn1Cc1cccc(OC(F)F)c1

Papp A→B [8]: 12.3 ×10⁻⁶ cm/s
SMILES: COc1ccc(Cn2cnc3ccc(-c4cn[nH]c4)cc3c2=O)cc1F

Papp A→B [8]: 0.44 ×10⁻⁶ cm/s
SMILES: O=C(Nc1ccc(F)cc1)c1cccc(Cn2cnc3ccc(-c4cn[nH]c4)cc3c2=O)c1

Continued, compound first:

SMILES: O=c1c2cc(-c3ccncc3)ccc2ncn1Cc1ccccc1
Kd (Rhodopsin kinase GRK1 [1]): > 83.3 µM
Kd [2]: > 83.3 µM

SMILES: COc1cccc(Cn2ncc3ccc(-c4cn[nH]c4)cc3c2=O)c1
Cmax [14]: 4.96 µM
IC50 [3]: 1.27 µM
IC50 (Rhodopsin kinase GRK1 [4]): > 10 µM
IC50 (Rhodopsin kinase GRK7): > 10 µM
IC50 [5]: 4.88 µM
IC50 [6]: > 10 µM
clearance [15]: 29.1 mL/min/kg
IC50 [7]: > 10 µM
Papp A→B [8]: 53.2 ×10⁻⁶ cm/s
IC50 [9]: > 10 µM
bioavailability [16]: 65.3%
Tmax [17]: 0.83 h
IC50 [10]: > 10 µM
half-life [18]: 1.01 h
IC50 [11]: 3.15 µM
IC50 [12]: > 10 µM
IC50 (Aurora kinase A): 0.137 µM
Vd [19]: 2.01 L/kg
IC50 [13]: > 10 µM
half-life [20]: 2.41 h

SMILES: COc1cc(Cn2cnc3ccc(-c4cn[nH]c4)cc3c2=O)ccc1F
Papp A→B [8]: 10.1 ×10⁻⁶ cm/s

SMILES: O=c1c2cc(-c3cncnc3)ccc2ncn1Cc1ccccc1
Kd (Rhodopsin kinase GRK1 [1]): > 83.3 µM
Kd [2]: > 83.3 µM

SMILES: COc1cccc([C@@H](C)n2cnc3ccc(-c4cn[nH]c4)cc3c2=O)c1
Papp A→B [8]: 37.8 ×10⁻⁶ cm/s

SMILES: O=c1c2ccc(-c3cn[nH]c3)cc2ncn1Cc1ccccc1
Kd (Rhodopsin kinase GRK1 [1]): 47.6 µM
Kd [2]: > 83.3 µM

SMILES: O=C(NCc1c(F)cccc1F)c1ccc(Cn2cnc3ccc(-c4cn[nH]c4)cc3c2=O)cc1
Papp A→B [8]: 0.66 ×10⁻⁶ cm/s

SMILES: O=c1c2cc(-c3ccn[nH]3)ccc2ncn1Cc1ccccc1
Kd (Rhodopsin kinase GRK1 [1]): > 83.3 µM
Kd [2]: > 83.3 µM

SMILES: CNCCC(c1cccc(OC)c1)n1cnc2ccc(-c3cn[nH]c3)cc2c1=O (racemic)
Papp A→B [8]: < 0.34 ×10⁻⁶ cm/s
